Reference: ChEMBL document CHEMBL1681706, “Design and synthesis of novel CCR2 antagonists: investigation of non-aryl/heteroaryl binding motifs” (Bioorg Med Chem Lett, 2011)

Columns and labels:
[1] = biological target: T1, C-C chemokine receptor type 2 (Homo sapiens, UniProt P41597); assay: Displacement of [125I]MCP1 from human CCR2 preincubated 30 mins by human whole cell binding assay
Outline: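 Whole cell binding to human CCR2, with a 30 min preincubation with compound.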
Target sequence in this assay (P41597 whole entry): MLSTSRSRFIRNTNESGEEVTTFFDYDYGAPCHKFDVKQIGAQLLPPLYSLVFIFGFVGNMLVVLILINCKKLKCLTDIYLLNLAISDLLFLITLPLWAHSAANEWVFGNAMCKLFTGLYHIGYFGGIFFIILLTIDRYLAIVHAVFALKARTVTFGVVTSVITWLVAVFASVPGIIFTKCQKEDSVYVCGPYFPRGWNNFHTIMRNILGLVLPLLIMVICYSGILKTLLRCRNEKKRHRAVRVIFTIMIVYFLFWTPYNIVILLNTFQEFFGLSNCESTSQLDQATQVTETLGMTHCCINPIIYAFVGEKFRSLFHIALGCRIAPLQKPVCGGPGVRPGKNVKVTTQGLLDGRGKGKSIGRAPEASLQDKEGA

hERG (KCNH2) = hERG (KCNH2) (Homo sapiens, UniProt Q12809); assay: Displacement of dofetilide from human ERG at 10 uM; conditions: probe dofetilide
hERG (KCNH2), sequence (Q12809 whole entry): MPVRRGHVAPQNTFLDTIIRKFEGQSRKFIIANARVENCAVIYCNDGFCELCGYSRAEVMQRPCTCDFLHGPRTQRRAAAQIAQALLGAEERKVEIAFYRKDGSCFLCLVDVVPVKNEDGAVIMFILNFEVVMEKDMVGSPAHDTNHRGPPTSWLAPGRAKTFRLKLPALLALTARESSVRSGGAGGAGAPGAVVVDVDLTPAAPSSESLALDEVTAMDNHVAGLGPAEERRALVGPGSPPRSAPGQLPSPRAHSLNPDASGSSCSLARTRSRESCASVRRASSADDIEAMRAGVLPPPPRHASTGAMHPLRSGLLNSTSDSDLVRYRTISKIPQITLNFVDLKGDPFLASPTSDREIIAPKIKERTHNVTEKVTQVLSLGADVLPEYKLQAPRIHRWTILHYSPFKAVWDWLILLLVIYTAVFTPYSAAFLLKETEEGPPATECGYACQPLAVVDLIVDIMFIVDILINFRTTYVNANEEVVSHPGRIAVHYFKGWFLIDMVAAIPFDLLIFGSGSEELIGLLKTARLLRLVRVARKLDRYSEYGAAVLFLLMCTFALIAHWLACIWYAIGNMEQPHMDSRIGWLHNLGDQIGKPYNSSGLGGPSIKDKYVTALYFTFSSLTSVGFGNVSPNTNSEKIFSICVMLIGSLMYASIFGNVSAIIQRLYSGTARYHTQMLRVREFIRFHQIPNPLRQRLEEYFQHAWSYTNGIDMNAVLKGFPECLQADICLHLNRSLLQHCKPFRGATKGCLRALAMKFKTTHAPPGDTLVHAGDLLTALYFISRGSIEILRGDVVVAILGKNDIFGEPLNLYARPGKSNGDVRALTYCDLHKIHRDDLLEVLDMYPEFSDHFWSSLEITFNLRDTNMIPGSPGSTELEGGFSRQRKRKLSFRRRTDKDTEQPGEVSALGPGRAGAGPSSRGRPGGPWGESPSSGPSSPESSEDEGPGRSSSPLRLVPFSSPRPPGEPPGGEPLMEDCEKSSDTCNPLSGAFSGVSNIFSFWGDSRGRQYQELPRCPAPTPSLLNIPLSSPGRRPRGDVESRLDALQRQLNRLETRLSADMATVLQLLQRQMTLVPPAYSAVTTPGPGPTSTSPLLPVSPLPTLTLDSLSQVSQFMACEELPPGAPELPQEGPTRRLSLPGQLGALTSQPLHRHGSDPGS
Outline: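 hERG dofetilide assay, read out as percent inhibition at a single concentration of test compound.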

[2] = Half life in human liver microsomes at 1 uM; type: ADME, Microsome
Outline: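 Human liver microsome stability test, read out as half-life (t1/2, min) after a single low dose of compound.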

[3] = biological target: T1, C-C chemokine receptor type 2; assay: Displacement of [125I]MCP1 from human CCR2 preincubated 1 hrs by human whole cell binding assay
Outline: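 Human CCR2 whole cell binding, with compound preincubated for 1 h before the binding read-out.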
Target sequence in this assay (P41597 whole entry): as the sequence (P41597 whole entry) above

[4] = biological target: T1, C-C chemokine receptor type 2; assay: Displacement of [125I]MCP1 from human CCR2 at 0.30 uM preincubated 30 mins by human whole cell binding assay
Target sequence in this assay (P41597 whole entry, looked up): as the sequence (P41597 whole entry) above

[5] = Apparent permeability from basolateral to apical side of MDCK cells; type: ADME, cell-based, Canis lupus familiaris; conditions: dog
[6] = Apparent permeability from apical to basolateral side of MDCK cells; type: ADME, cell-based, Canis lupus familiaris; conditions: dog
[7] = Efflux ratio of permeability from basolateral to apical over apical to basolateral side of MDCK cells; type: ADME, cell-based, Canis lupus familiaris; conditions: dog
[8] = biological target: T1, C-C chemokine receptor type 2; assay: Displacement of [125I]MCP1 from human CCR2 at 0.30 uM preincubated 1 hr by human whole cell binding assay
Target sequence in this assay (P41597 whole entry, looked up): as the sequence (P41597 whole entry) above

[9] = biological target: T1, C-C chemokine receptor type 2; assay: Displacement of [125I]MCP1 from human CCR2 at 0.30 uM by human whole cell binding assay
Target sequence in this assay (P41597 whole entry, looked up): as the sequence (P41597 whole entry) above

SMILES | IC50 [1] | inhibition at 10 µM (hERG (KCNH2)) | half-life at 1 µM [2] | IC50 [3] | other results
CC(C)[C@]1(C(=O)N2C[C@@H]3C[C@H]2CN3C(=O)CCC(F)(F)F)CC[C@@H](NC2CCOCC2)C1 | 14.6 nM | 1% | > 2 h | – | –
CC(OC(=O)N1C[C@@H]2C[C@H]1CN2C(=O)[C@@]1(C(C)C)CC[C@@H](NC2CCOCC2)C1)C(F)(F)F (stereo partly specified) | 3.5 nM | 2% | 1.3 h | – | –
CC(C)[C@]1(C(=O)N2C[C@@H]3C[C@H]2CN3C(=O)C2CCCCC2)CC[C@@H](NC2CCOCC2F)C1 (stereo partly specified) | 15.2 nM | 0% | 0.917 h | – | –
CC(C)[C@]1(C(=O)N2C[C@@H]3C[C@H]2CN3C(=O)C2CCCC2)CC[C@@H](NC2CCOCC2)C1 | – | 2% | > 2 h | 12.2 nM | –
CC(=O)N1C[C@@H]2C[C@H]1CN2C(=O)[C@@]1(C(C)C)CC[C@@H](NC2CCOCC2)C1 | – | 0% | > 2 h | – | Activity [4]: 1%
CC(C)[C@]1(C(=O)N2C[C@@H]3C[C@H]2CN3C(=O)C2CCCC2)CC[C@@H](NC2CCOCC2F)C1 (stereo partly specified) | 13.9 nM | 3% | > 2 h | – | –
CC(C)[C@]1(C(=O)N2C[C@@H]3C[C@H]2CN3C(=O)N2CCCCC2)CC[C@@H](NC2CCOCC2F)C1 (stereo partly specified) | 75.9 nM | 0% | – | – | –
CC(C)C(=O)N1C[C@@H]2C[C@H]1CN2C(=O)[C@@]1(C(C)C)CC[C@@H](NC2CCOCC2)C1 | – | 3.7% | > 2 h | – | Activity [4]: 40%
CO[C@@H]1COCC[C@@H]1N[C@@H]1CC[C@@](C(=O)N2CCN(C(=O)OC(C)(C)C)CC2)(C(C)C)C1 | – | – | – | 251 nM | –
CC(C)[C@]1(C(=O)N2C[C@@H]3C[C@H]2CN3C(=O)NC(C)(C)C)CC[C@@H](NC2CCOCC2F)C1 (stereo partly specified) | 28 nM | 0% | 1.77 h | – | –
CC(C)[C@]1(C(=O)N2C[C@@H]3C[C@H]2CN3C(=O)C2CCC2)CC[C@@H](NC2CCOCC2)C1 | – | 6% | > 2 h | 32 nM | –
CC(C)COC(=O)N1C[C@@H]2C[C@H]1CN2C(=O)[C@@]1(C(C)C)CC[C@@H](NC2CCOCC2F)C1 (stereo partly specified) | 4.3 nM | 0% | 0.467 h | – | –
CC(C)[C@]1(C(=O)N2C[C@@H]3C[C@H]2CN3C(=O)OC(C)(C)C)CC[C@@H](NC2CCOCC2F)C1 (stereo partly specified) | – | 6% | 0.62 h | 4.2 nM | –
CO[C@@H]1COCC[C@@H]1N[C@@H]1CC[C@@](C(=O)N2C[C@@H]3C[C@H]2CN3C(=O)CC(C)(C)C)(C(C)C)C1 | 24.2 nM | 0% | > 2 h | 17 nM | –
CC(C)[C@]1(C(=O)N2C[C@@H]3C[C@H]2CN3C(=O)C(C)(C)C)CC[C@@H](NC2CCOCC2)C1 | – | 2% | > 2 h | – | Activity [4]: 23%
CO[C@@H]1COCC[C@@H]1N[C@@H]1CC[C@@](C(=O)N2C[C@@H]3C[C@H]2CN3C(=O)c2ccccc2)(C(C)C)C1 | 12 nM | 7.8% | 1.57 h | 6.5 nM | –
CC(C)[C@]1(C(=O)N2C[C@@H]3C[C@H]2CN3C(=O)C2CC2)CC[C@@H](NC2CCOCC2)C1 | 130 nM | 2.3% | > 2 h | – | –
CC(C)[C@]1(C(=O)N2C[C@@H]3C[C@H]2CN3C(=O)CC(C)(C)C)CC[C@@H](NC2CCOCC2F)C1 (stereo partly specified) | 39.5 nM | 0% | 1.27 h | – | –

SMILES | IC50 [1] | inhibition at 10 µM (hERG (KCNH2)) | half-life at 1 µM [2] | IC50 [3] | other results
CC(C)[C@]1(C(=O)N2C[C@@H]3C[C@H]2CN3C(=O)CCC(F)(F)F)CC[C@@H](NC2CCOCC2F)C1 (stereo partly specified) | 17.3 nM | 5% | > 2 h | – | Papp B→A [5]: 5.3 ×10⁻⁶ cm/s; Papp A→B [6]: 8.35 ×10⁻⁶ cm/s; efflux ratio [7]: 0.6
CC(C)[C@]1(C(=O)N2C[C@@H]3C[C@H]2CN3C(=O)OC2CCCC2)CC[C@@H](NC2CCOCC2F)C1 (stereo partly specified) | 3.1 nM | 0% | 0.283 h | – | –
CC(C)[C@]1(C(=O)N2C[C@@H]3C[C@H]2CN3C(=O)C2CCCCC2)CC[C@@H](NC2CCOCC2)C1 | 11.6 nM | 4% | 1.55 h | – | –
CC(CC(=O)N1C[C@@H]2C[C@H]1CN2C(=O)[C@@]1(C(C)C)CC[C@@H](NC2CCOCC2)C1)C(F)(F)F (stereo partly specified) | 13 nM | 5% | > 2 h | – | –
CC(C)[C@]1(C(=O)N2C[C@@H]3C[C@H]2CN3C(=O)c2ccccc2)CC[C@@H](NC2CCOCC2F)C1 (stereo partly specified) | 17.5 nM | 0% | – | – | –
CO[C@@H]1COCC[C@@H]1N[C@@H]1CC[C@@](C(=O)N2C[C@@H]3C[C@H]2CN3C(=O)C2CCC2)(C(C)C)C1 | – | 4% | > 2 h | 11.7 nM | –
CO[C@@H]1COCC[C@@H]1N[C@@H]1CC[C@@](C(=O)N2C[C@@H]3C[C@H]2CN3C(=O)C(C)(C)C)(C(C)C)C1 | – | 6% | > 2 h | – | Activity [8]: 40%
CO[C@@H]1COCC[C@@H]1N[C@@H]1CC[C@@](C(=O)N2C[C@@H]3C[C@H]2CN3C(=O)OC(C)(C)C)(C(C)C)C1 | – | 0% | > 2 h | 2.9 nM | –
CC(C)[C@]1(C(=O)N2CCN(C(=O)OC(C)(C)C)CC2)CC[C@@H](NC2CCOCC2)C1 | – | – | – | – | Activity [9]: 24%
CCC(=O)N1C[C@@H]2C[C@H]1CN2C(=O)[C@@]1(C(C)C)CC[C@@H](NC2CCOCC2)C1 | – | 6% | > 2 h | – | Activity [4]: 28%
CC(C)[C@]1(C(=O)N2C[C@@H]3C[C@H]2CN3C(=O)CC(C)(C)C)CC[C@@H](NC2CCOCC2)C1 | – | 5.7% | > 2 h | 36.9 nM | –
CC(OC(=O)N1C[C@@H]2C[C@H]1CN2C(=O)[C@@]1(C(C)C)CC[C@@H](NC2CCOCC2F)C1)C(F)(F)F (stereo partly specified) | 3.2 nM | 3% | 0.433 h | – | –
CC(C)[C@]1(C(=O)N2C[C@@H]3C[C@H]2CN3C(=O)OC(C)(C)C)CC[C@@H](NC2CCOCC2)C1 | – | 4.8% | > 2 h | 5 nM | –
CC(C)[C@]1(C(=O)N2C[C@@H]3C[C@H]2CN3C(=O)CC2CCCC2)CC[C@@H](NC2CCOCC2F)C1 (stereo partly specified) | 14.7 nM | 3% | 0.8 h | – | –
CC(C)[C@]1(C(=O)N2C[C@@H]3C[C@H]2CN3C(=O)C2CCOCC2)CC[C@@H](NC2CCOCC2)C1 | – | 0% | > 2 h | – | Activity [4]: 46%
CC(C)[C@]1(C(=O)N2C[C@@H]3C[C@H]2CN3C(=O)C2CCC2)CC[C@@H](NC2CCOCC2F)C1 (stereo partly specified) | 38.4 nM | 17% | 0.35 h | – | –
CC(CC(=O)N1C[C@@H]2C[C@H]1CN2C(=O)[C@@]1(C(C)C)CC[C@@H](NC2CCOCC2F)C1)C(F)(F)F (stereo partly specified) | 12.8 nM | 0% | > 2 h | – | Papp B→A [5]: 10.2 ×10⁻⁶ cm/s; Papp A→B [6]: 11.8 ×10⁻⁶ cm/s; efflux ratio [7]: 0.8
CO[C@@H]1COCC[C@@H]1N[C@@H]1CC[C@@](C(=O)N2C[C@@H]3C[C@H]2CN3C(=O)C2CCCC2)(C(C)C)C1 | 11.1 nM | 6.7% | > 2 h | 8.5 nM | –
